From ChEMBL document CHEMBL5390200, “Synthesis and evaluation of DAG-lactone derivatives with HIV-1 latency reversing activity” (Eur J Med Chem, 2023) come the findings set out here.

Data set [1] has as its system Human immunodeficiency virus 1. Put plainly: HIV1-latency reversing activity in human J-Lat 10.6 cells assessed as change in GFP expression incubated for 24 hrs by flow cytometric analysis. Particulars: Human immunodeficiency virus 1, J-Lat 10.6, 24 h; call rule not given here. It is filed as functional, organism-based. In short, it runs like this: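 Cells seeded at 2 × 10^5 per well and exposed to a range of compound concentrations for 24 h; 10 nM PMA served as reference. GFP-positive cells counted by flow cytometry. Means ± SD from at least two independent experiments.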

A short description of data set [2]: Cytotoxicity against human Jurkat cells assessed as reduction in cell viability incubated for 24 hrs by Ghost dye 780 staining based flow cytometric analysis. The format is toxicity.
Data set [3] has as its target Protein kinase C delta type (Homo sapiens, UniProt Q05655). Put plainly: Binding affinity to PKCdelta C1B domain (231 to 281 residues) (unknown origin) by 6-methoxynaphthalene DAG lactone probe based fluorescence quenching assay.
Data set [4] in a line: Stability of the compound assessed as porcine liver esterase-mediated hydrolysis measured after 1 to 24 hrs by HPLC analysis. The note with it: pig, isolated protein; time 1-24 hrs. It is filed as ADME, Sus scrofa. In short, it runs like this:
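Compounds taken from 100 mM DMSO stock to 1 mM final in 50 mM HEPES pH 7.2 with 0.01 U PLE, then held at 37 °C. Aliquots sampled at 1, 3, 6 and 24 h and quenched into equal volume MeCN/0.1% TFA. C18 reversed-phase HPLC with 0–95% MeCN gradient over 40 min, UV detection at 245 nm. Residual peak area normalized to 0 h.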

Data set [5] has as its system Human immunodeficiency virus 1. Put plainly: HIV1-latency reversing activity in human ACH-2 cell line incubated for 48 hrs. It is filed as functional, organism-based. The note with it: Human immunodeficiency virus 1, ACH-2, 48 h.
Data set [6] deals with Human immunodeficiency virus 1. Put plainly: HIV1-latency reversing activity in human U1 cells incubated for 2 days. The note with it: Human immunodeficiency virus 1, U1, 48 h. It is filed as functional, organism-based.

Protein kinase C delta type, sequence (Q05655 whole entry, the tested form may be a part): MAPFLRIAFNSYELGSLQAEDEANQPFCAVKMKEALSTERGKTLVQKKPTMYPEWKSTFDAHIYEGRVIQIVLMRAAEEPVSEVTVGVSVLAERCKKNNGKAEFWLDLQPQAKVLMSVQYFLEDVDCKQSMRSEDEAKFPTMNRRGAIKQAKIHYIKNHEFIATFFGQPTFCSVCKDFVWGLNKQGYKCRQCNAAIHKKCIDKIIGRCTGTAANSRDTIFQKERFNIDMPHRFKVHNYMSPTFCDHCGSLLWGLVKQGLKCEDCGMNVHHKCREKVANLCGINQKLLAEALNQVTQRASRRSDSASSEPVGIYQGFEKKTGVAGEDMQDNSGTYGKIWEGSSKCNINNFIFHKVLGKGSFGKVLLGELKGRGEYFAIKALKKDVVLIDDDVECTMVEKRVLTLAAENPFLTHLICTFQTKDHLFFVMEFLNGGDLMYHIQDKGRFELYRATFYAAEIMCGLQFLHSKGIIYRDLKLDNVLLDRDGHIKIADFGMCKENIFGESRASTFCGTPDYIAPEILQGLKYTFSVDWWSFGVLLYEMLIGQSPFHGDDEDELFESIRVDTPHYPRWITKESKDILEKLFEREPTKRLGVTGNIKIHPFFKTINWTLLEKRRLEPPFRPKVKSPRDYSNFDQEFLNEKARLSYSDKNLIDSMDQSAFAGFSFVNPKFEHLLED

Consider `CC(C)=C1CC(CO)(COC(=O)C(C)C)OC1=O` (centres undefined), for which the 50% effective concentration (EC50) in data set [1] is more than 10000 nM. Consider `CC(=O)O[C@@]12C[C@@H](C)[C@@]3(O)[C@@H](C=C(CO)C[C@]4(O)C(=O)C(C)=C[C@@H]34)[C@@H]1C2(C)C` [PROSTRATIN], for which, in data set [2], the CC50 at 24 h is more than 10000 nM. On to `CCCCCCCCC(CCCCCCCC)C(=O)OCC1(CO)CC(=C(C)C)C(=O)O1` (centres undefined), for which the CC50 at 24 h in data set [2] was more than 10000 nM. The concentration for a half-maximal effect (EC50) in data set [1] turned out to be 340 nM. In the case of `CC(C)=C1CC(CO)(COC(=O)C2CCCCC2)OC1=O` (centres undefined), the 50% effective concentration (EC50) in data set [1] is more than 10000 nM. As for `CC(=O)OCC1(CO)CC(=C(C)C)C(=O)O1` (centres undefined), the CC50 at 24 h in data set [2] is more than 10000 nM. In addition, the IC50 entry in data set [3] is on record as “Not Active”. In data set [1], the EC50 was more than 10000 nM. As for `CC(C)=C1CC(CO)(COC(=O)C(C)(C)C)OC1=O` (centres undefined), in data set [2], the CC50 at 24 h was more than 10000 nM. Besides, in data set [4], the Stability entry was “Stable”. The IC50 in data set [3] (read-out: IC50) is more than 10000 nM. In data set [1], the half-maximal effective concentration (EC50) is more than 10000 nM. For the molecule `CCCCCCCC(CCCCCCC)C(=O)OCC1(CO)CC(=C(C)C)C(=O)O1` (centres undefined), the CC50 at 24 h in data set [2] is more than 10000 nM. Further, the EC50 in data set [1] came out at 380 nM.

Regarding `CCCCCCCCCCc1ccc2c(c1)N(C)[C@@H](C(C)C)C(=O)N[C@H](CO)C2`, in data set [5], the EC50 was 25 nM.

Regarding `CCCCC(=O)OCC1(CO)CC(=C(C)C)C(=O)O1` (centres undefined), in data set [1], the EC50 was more than 10000 nM. On the same count and under the same terms, next, `CCC(CC)C(=O)OCC1(CO)CC(=C(C)C)C(=O)O1` (centres undefined): more than 10000 nM. `C=C(C)[C@]12C[C@@H](COC(=O)c3ccccc3)[C@@]34O[C@@]5(O[C@@H]1[C@@H]3[C@@H]1O[C@]1(CO)[C@@H](O)[C@@]1(O)[C@H]4[C@H]([C@H](C)[C@@H]1OC(=O)c1ccccc1)[C@H](C)CCCCCC[C@H]5O)O2`: the EC50 in data set [6] came to 0.018 nM.

As for `CCCCCCCCCC(CCCCCCCCC)C(=O)OCC1(CO)CC(=C(C)C)C(=O)O1` (centres undefined), in data set [2], the CC50 at 24 h is more than 10000 nM. Further, the IC50 in data set [3] (read-out: IC50) is 560 nM. In addition, the EC50 in data set [1] was determined as 310 nM. As to `CC(C)=C1CC(CO)(COC(=O)c2ccc3ccccc3c2)OC1=O` (centres undefined), the EC50 in data set [1] was more than 10000 nM. `CCCCCC(CCCCC)C(=O)OCC1(CO)CC(=C(C)C)C(=O)O1` (centres undefined): the CC50 at 24 h in data set [2] is more than 10000 nM. In data set [1], the EC50 turned out to be 430 nM. Take `CCCCCCCCCC(=O)OCC1(CO)CC(=C(C)C)C(=O)O1` (centres undefined): the CC50 at 24 h in data set [2] is more than 10000 nM. Moreover, in data set [4], the Stability entry is recorded as “Unstable”. For the same molecule, the IC50 in data set [3] (read-out: IC50) was 2200 nM. Further, the EC50 in data set [1] was more than 10000 nM.

Turning to `CC(C)=C1CC(CO)(COC(=O)C2CCC(C)CC2)OC1=O` (centres undefined), the EC50 in data set [1] is more than 10000 nM. For `CCCCCCC(CCCCCC)C(=O)OCC1(CO)CC(=C(C)C)C(=O)O1` (centres undefined), the cytotoxic concentration (CC50) at 24 h in data set [2] is more than 10000 nM. For the same molecule, in data set [4], the Stability entry was “Stable”. Also, in data set [3] (read-out: IC50), the half-maximal inhibitory concentration (IC50) turned out to be 690 nM. The EC50 in data set [1] is 220 nM. With `CCCC(CCC)C(=O)OCC1(CO)CC(=C(C)C)C(=O)O1` (centres undefined), the CC50 at 24 h in data set [2] is more than 10000 nM. In data set [4], the Stability result was “Stable”. Besides, the EC50 in data set [1] was 2000 nM.

For the molecule `CC(C)=C1CC(CO)(COC(=O)c2ccccc2)OC1=O` (centres undefined), the EC50 in data set [1] was more than 10000 nM. With `CCCCC(CCCC)C(=O)OCC1(CO)CC(=C(C)C)C(=O)O1` (centres undefined), the CC50 at 24 h in data set [2] is more than 10000 nM. Besides, the EC50 in data set [1] is 820 nM.
